Experimental data published in ChEMBL document CHEMBL1687740, “Cellular accumulation and pharmacodynamic evaluation of the intracellular activity of CEM-101, a novel fluoroketolide, against Staphylococcus aureus, Listeria monocytogenes, and Legionella pneumophila in human THP-1 macrophages” (Antimicrob Agents Chemother, 2009).
Converted amounts (≈) assume the structure as drawn. The source made the active and inactive calls. The rule behind the calls is not given here.

How the values were obtained:
Staphylococcus aureus [1] = experiment: Antibacterial activity against methicillin-sensitive Staphylococcus aureus ATCC 25923 infected in human THP1 cells assessed as concentration required to no apparent bacterial growth after 24 hrs; type: functional, THP-1
Method in brief: (§1)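 THP-1 macrophages infected, non-phagocytosed bacteria removed, then exposed 24 h over a concentration range. Postphagocytosis inoculum (2.74 ± 0.55) × 10⁶ CFU/mg protein. Hill fit (slope 1). […] Cs = no change from inoculum, by graphical intrapolation. n = 3.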

Staphylococcus aureus [2] = experiment: Antibacterial activity against methicillin-sensitive Staphylococcus aureus ATCC 25923 assessed as decrease of CFU after 24 hrs relative to initial inoculum; type: functional
Method in brief: (§2)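 24-h concentration-response in Mueller-Hinton broth; original inoculum (0.97 ± 0.24) × 10⁶ CFU/ml. Hill equation fit (slope factor 1). Emax = log10 CFU decrease from inoculum extrapolated to infinite concentration. Cs = concentration giving CFU equal to inoculum, by graphical intrapolation. Counts under five taken as below detection. n = 3.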

Listeria monocytogenes [3] = experiment: Antibacterial activity against Listeria monocytogenes EGD at pH 5.5 to 7.4 after 24 hrs; type: functional; conditions: EGD-e
Staphylococcus aureus [4] = experiment: Antibacterial activity against methicillin-sensitive Staphylococcus aureus ATCC 25923 at pH 5.5 to 7.4 after 24 hrs; type: functional
THP-1 [5] = experiment: Drug uptake in human THP1 cells after 24 hrs in presence of gemfibrozil; type: ADME, cell-based; conditions: thp-1, 24 h
Method in brief: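 Accumulation at 37°C, 10 mg/liter drug, with gemfibrozil 250 μM for 24 h. Microbiological assay normalized to cell protein. n = 3.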

THP-1 [6] = experiment: Drug uptake in human THP1 cells after 24 hrs in presence of verapamil; type: ADME, cell-based; conditions: thp-1, 24 h
Method in brief: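 Accumulation at 37°C, 10 mg/liter drug, with verapamil 150 μM for 24 h. Microbiological assay normalized to cell protein. n = 3.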

Staphylococcus aureus [7] = experiment: Antibacterial activity against methicillin-sensitive Staphylococcus aureus ATCC 25923 infected in human THP1 cells assessed as decrease of CFU after 24 hrs; type: functional, organism-based; conditions: ATCC 25923, THP-1, 24 h; method in brief: as §1
Staphylococcus aureus [8] = experiment: Antibacterial activity against methicillin-sensitive Staphylococcus aureus ATCC 25923 assessed as concentration required to no apparent bacterial growth after 24 hrs; type: functional; method in brief: as §2
Staphylococcus aureus [9] = experiment: Antibacterial activity against methicillin-sensitive Staphylococcus aureus ATCC 25923 infected in human THP1 cells assessed as decrease of CFU after 24 hrs relative to initial inoculum; type: functional, THP-1; method in brief: as §1
Staphylococcus aureus [10] = experiment: Antibacterial activity against methicillin-sensitive Staphylococcus aureus ATCC 25923 assessed as decrease of CFU after 24 hrs; type: functional, organism-based; conditions: ATCC 25923, 24 h; method in brief: as §2
Legionella pneumophila [11] = experiment: Antibacterial activity against Legionella pneumophila infected in human THP1 cells assessed as decrease of CFU after 48 hrs; conditions: THP-1, 48 h
Staphylococcus aureus [12] = experiment: Antibacterial activity against methicillin-sensitive Staphylococcus aureus ATCC 25923 assessed as decrease of CFU at 4 mg/liter; type: functional, organism-based
Method in brief: (§3)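 Short-term 6-h time-kill in broth at pH 7.4 at fixed extracellular concentrations of 0.7 or 4 mg/liter; CFU followed over time; three independent experiments.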

Staphylococcus aureus [13] = experiment: Antibacterial activity against methicillin-sensitive Staphylococcus aureus ATCC 25923 after 24 hrs; type: functional; conditions: ATCC 25923, 24 h
Legionella pneumophila [14] = experiment: Antibacterial activity against Legionella pneumophila infected in human THP1 cells assessed as decrease of CFU after 48 hrs relative to initial inoculum
Listeria monocytogenes [15] = experiment: Antibacterial activity against […] Listeria monocytogenes EGD assessed as decrease of CFU after 24 hrs; type: functional, organism-based; conditions: EGD-e
THP-1 [16] = experiment: Drug uptake in human THP1 cells after 2 hrs in presence of monensin; type: ADME, cell-based; conditions: thp-1, 2 h
Method in brief: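 Accumulation at 37°C, 10 mg/liter drug, with monensin 50 μM for 2 h. Microbiological assay normalized to cell protein. n = 3.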

Staphylococcus aureus [17] = experiment: Antibacterial activity against methicillin-sensitive Staphylococcus aureus ATCC 25923 infected in human THP1 cells assessed as decrease of intracellular CFU at 4 mg/liter; type: functional
Method in brief: (§4)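 Phagocytosed bacteria in THP-1 macrophages exposed to a fixed extracellular concentration of 0.7 or 4 mg/liter; intracellular CFU followed over 6 h; three independent experiments.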

Legionella pneumophila [18] = experiment: Antibacterial activity against Legionella pneumophila infected in human THP1 cells assessed as concentration required to no apparent bacterial growth after 48 hrs
Legionella pneumophila [19] = experiment: Antibacterial activity against Legionella pneumophila ATCC 33153 after 48 hrs; type: functional; conditions: ATCC 33153, 48 h
Method in brief: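 L. pneumophila MIC determined in α-ketoglutarate-buffered yeast extract broth, read after 48 h incubation.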

Listeria monocytogenes [20] = experiment: Antibacterial activity against […] Listeria monocytogenes EGD assessed as decrease of CFU after 24 hrs relative to initial inoculum; type: functional, EGD-e
Listeria monocytogenes [21] = experiment: Antibacterial activity against Listeria monocytogenes EGD after 24 hrs; type: functional
Legionella pneumophila [22] = experiment: Antibacterial activity against Legionella pneumophila ATCC 33153 at pH 6.5 to 7.4 after 48 hrs; type: functional; conditions: ATCC 33153, 48 h
THP-1 [23] = experiment: Drug uptake in human THP1 cells at acidic pH after 30 mins; type: ADME, cell-based; conditions: thp-1, 0.5 h
Method in brief: (§5)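 30-min accumulation at 37°C, 10 mg/liter extracellular, in culture medium at varied pH. Microbiological drug assay normalized to cell protein, converted at 5 μl/mg protein. n = 3.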

THP-1 [24] = experiment: Drug uptake in human THP1 cells at pH 6 to 7 after 30 mins; type: ADME, cell-based; conditions: thp-1, pH 6, 0.5 h; method in brief: as §5
Listeria monocytogenes [25] = experiment: Antibacterial activity against […] Listeria monocytogenes EGD assessed as concentration required to no apparent bacterial growth after 24 hrs; type: functional, EGD-e
Staphylococcus aureus [26] = experiment: Antibacterial activity against methicillin-sensitive Staphylococcus aureus ATCC 25923 by time kill study; type: functional; method in brief: as §3
Staphylococcus aureus [27] = experiment: Antibacterial activity against methicillin-sensitive Staphylococcus aureus ATCC 25923 infected in human THP1 cells assessed as decrease of intracellular CFU at 0.7 mg/liter; type: functional, organism-based; conditions: THP-1; method in brief: as §4
Staphylococcus aureus [28] = experiment: Antibacterial activity against methicillin-sensitive Staphylococcus aureus ATCC 25923 assessed as decrease of CFU at 0.7 mg/liter; type: functional, organism-based; method in brief: as §3
THP-1 [29] = experiment: Drug uptake in human THP1 cells after 24 hrs relative to extracellular concentration; type: ADME, cell-based; conditions: thp-1, 24 h
Method in brief: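 THP-1 cells incubated at 37°C with drug at 10 mg/liter extracellular, accumulation followed up to 24 h. Cell-associated drug assayed microbiologically with S. aureus ATCC 25923, normalized to cell protein (Folin-Ciocalteu/biuret) and converted at 5 μl/mg protein to the cellular/extracellular concentration ratio. n = 3.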

| SMILES | Activity (Staphylococcus aureus [1]) [mg/L] | log10cfu (Staphylococcus aureus [2]) | MIC (Listeria monocytogenes [3]) | MIC (Staphylococcus aureus [4]) | Drug uptake (THP-1 [5]) | Drug uptake (THP-1 [6]) | EC50 (Staphylococcus aureus [7]) [µg/mL] | Activity (Staphylococcus aureus [8]) [mg/L] | log10cfu (Staphylococcus aureus [9]) | EC50 (Staphylococcus aureus [10]) [µg/mL] | EC50 (Legionella pneumophila [11]) [µg/mL] | MIC (Staphylococcus aureus [13]) [µg/mL] | log10cfu (Legionella pneumophila [14]) | EC50 (Listeria monocytogenes [15]) [µg/mL] | Drug uptake (THP-1 [16]) | Activity (Legionella pneumophila [18]) [mg/L] | MIC (Legionella pneumophila [19]) [µg/mL] | log10cfu (Listeria monocytogenes [20]) | MIC (Listeria monocytogenes [21]) [µg/mL] | MIC (Legionella pneumophila [22]) [µg/mL] | other results |
| --- | --- | --- | --- | --- | --- | --- | --- | --- | --- | --- | --- | --- | --- | --- | --- | --- | --- | --- | --- | --- | --- |
| CC[C@H]1OC(=O)[C@H](C)[C@@H](O[C@H]2C[C@@](C)(OC)[C@@H](O)[C@H](C)O2)[C@H](C)[C@@H](O[C@@H]2O[C@H](C)C[C@H](N(C)C)[C@H]2O)[C@](C)(OC)C[C@@H](C)C(=O)[C@H](C)[C@@H](O)[C@]1(C)O [CLARITHROMYCIN] | 0.84 | -1.41 | inactive | inactive | Active | Active | 0.046 (≈ 0.0615 µM) | 1.32 | -0.18 | 0.8 (≈ 1.07 µM) | – | – | – | – | – | – | – | – | – | – | – |
| CC[C@H]1OC(=O)[C@H](C)[C@@H](O[C@H]2C[C@@](C)(OC)[C@@H](O)[C@H](C)O2)[C@H](C)[C@@H](O[C@@H]2O[C@H](C)C[C@H](N(C)C)[C@H]2O)[C@](C)(O)C[C@@H](C)CN(C)[C@H](C)[C@@H](O)[C@]1(C)O [AZITHROMYCIN] | 0.63 | -1 | inactive | inactive | Active | Active | 0.024 (≈ 0.032 µM) | 0.29 | -0.29 | 0.12 (≈ 0.16 µM) | 2.86 (≈ 3.82 µM) | 0.5 (≈ 0.668 µM) | -0.83 | 2.66 (≈ 3.55 µM) | Not Active | 2.9 | 0.016 (≈ 0.0214 µM) | -0.81 | 1 (≈ 1.34 µM) | 0.01 (≈ 0.0134 µM) | Activity (Staphylococcus aureus [12]): Active; Activity (Staphylococcus aureus [17]; THP-1): inactive; Drug uptake (THP-1 [23]): Not Active; Drug uptake (THP-1 [24]): Active; Activity (Listeria monocytogenes [25]): 11.6 mg/L |
| CC[C@H]1OC(=O)[C@@](C)(F)C(=O)[C@H](C)[C@@H](O[C@@H]2O[C@H](C)C[C@H](N(C)C)[C@H]2O)[C@](C)(OC)C[C@@H](C)C(=O)[C@H](C)[C@H]2N(CCCCn3cc(-c4cccc(N)c4)nn3)C(=O)O[C@]12C [SOLITHROMYCIN] | 0.022 | -1.37 | 0.0039 µg/mL (≈ 0.00462 µM) | – | Active | Active | 0.0068 (≈ 0.00805 µM) | 0.06 | -0.86 | 0.03 (≈ 0.0355 µM) | 0.052 (≈ 0.0615 µM) | 0.06 (≈ 0.071 µM) | -1.03 | 0.02 (≈ 0.0237 µM) | Not Active | 0.018 | 0.004 (≈ 0.00473 µM) | -0.66 | 0.004 (≈ 0.00473 µM) | 0.005 (≈ 0.00592 µM) | Time (Staphylococcus aureus [26]): 6 h; MIC (Staphylococcus aureus [4]; ATCC 25923, 24 h): 0.06 µg/mL (≈ 0.071 µM); log10cfu (Staphylococcus aureus [17]): 1.5; Activity (Staphylococcus aureus [27]): Active; Activity (Staphylococcus aureus [28]): Active; Drug uptake (THP-1 [23]): Not Active; Drug uptake (THP-1 [24]): Active; fold change (FC) (THP-1 [29]): 350; Activity (Listeria monocytogenes [25]): 0.11 mg/L |
| CC[C@H]1OC(=O)[C@H](C)C(=O)[C@H](C)[C@@H](O[C@@H]2O[C@H](C)C[C@H](N(C)C)[C@H]2O)[C@](C)(OC)C[C@@H](C)C(=O)[C@H](C)[C@H]2N(CCCCn3cnc(-c4cccnc4)c3)C(=O)O[C@]12C [TELITHROMYCIN] | >50 | -1.23 | inactive | inactive | Active | Active | 0.11 (≈ 0.135 µM) | 3.4 | 0.04 | 1.78 (≈ 2.19 µM) | – | – | – | – | – | – | – | – | – | – | – |
